Active and inactive are the calls of the source. The rule behind the calls is not given here.
Key:
[1] = test system: HepG2; test: Cytotoxicity against human HepG2 cells after 24 hrs by MTT assay; assay type: functional, cell-based; conditions: HepG2, 24 h
Outline: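 Cells grown in DMEM with 10% FBS, penicillin/streptomycin at 37 °C, 5% CO2. MTT (5 mg/mL solution) added for 2−4 h at 37 °C, formazan dissolved in DMSO, absorbance read at 570 nm. Viability = mean OD of treated wells / DMSO-control OD; IC50 from viability.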

[2] = Cytotoxicity against human HuH7 cells after 24 hrs by MTT assay; assay type: functional, cell-based; conditions: Huh-7, 24 h
Outline: (§1)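 Cells grown in DMEM with 10% FBS, penicillin/streptomycin at 37 °C, 5% CO2. […] MTT (5 mg/mL solution) added for 2−4 h at 37 °C, formazan dissolved in DMSO, absorbance read at 570 nm. Viability = mean OD of treated wells / DMSO-control OD; IC50 from viability.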

[3] = Cytotoxicity against human QSG7701 cells after 24 hrs by MTT assay; assay type: cell-based; conditions: QSG7701, 24 h; outline: as §1
[4] = test system: SMMC-7721; test: Cytotoxicity against human SMMC7721 cells after 24 hrs by MTT assay; assay type: functional, cell-based; conditions: SMMC-7721, 24 h; outline: as §1
[5] = test system: Huh-7; test: Induction of intracellular ROS production in human HuH7 cells at 20 uM pre-treated with 10 mM ROS scavenger NAC measured after 24 hrs post dose by carboxy-H2DCFDA staining based flow cytometry
[6] = test system: Huh-7; test: Induction of cell cycle arrest in human HuH7 cells assessed as reduction in accumulation at S phase at 5 to 20 uM after 24 hrs by propidium iodide staining based flow cytometry; assay type: functional
Outline: (§2)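 Huh7 exposed 24 h to 5, 10, 20 μM. Cells washed in PBS with 2% FBS, then 3 × 10^5 cells/mL fixed overnight in cold absolute EtOH at 4 °C. After two PBS washes, stained with PI solution (3.8 mM sodium citrate, 20 μg/mL PI in PBS) plus RNase A, 30 min at room temperature in the dark. DNA content read by flow cytometry; means ± SEM, three independent experiments.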

[7] = test system: Huh-7; test: Induction of cell cycle arrest in human HuH7 cells assessed as reduction in accumulation at G0/G1 phase at 5 to 20 uM after 24 hrs by propidium iodide staining based flow cytometry; assay type: functional; outline: as §2
[8] = test system: Huh-7; test: Induction of intracellular ROS production in human HuH7 cells at 5 to 20 uM after 24 hrs by carboxy-H2DCFDA staining based flow cytometry; assay type: functional, cell-based
Outline: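 Huh7 exposed 24 h to 5, 10, 20 μM, harvested, PBS-washed, then loaded in DMEM with 10 μM carboxy-H2DCFDA for 30 min at 37 °C. Washed again; fluorescence measured by flow cytometry as an index of intracellular ROS.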

[9] = test system: Huh-7; test: Induction of apoptosis in human HuH7 cells at 5 to 20 uM after 24 hrs by annexin V-FITC and propidium iodide double staining based flow cytometry; assay type: functional, cell-based
Outline: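 Huh7 exposed 24 h to 5, 10, 20 μM, then collected, PBS-washed and resuspended in binding buffer with annexin V-FITC (10 μg/mL) for 10 min in the dark. PI (20 μg/mL) added, samples read by flow cytometry immediately. Means ± SEM, three independent experiments.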

[10] = test system: Huh-7; test: Induction of cell cycle arrest in human HuH7 cells assessed as increase in accumulation at G2/M phase at 5 to 20 uM after 24 hrs by propidium iodide staining based flow cytometry; assay type: functional; outline: as §2

Row | Compound | IC50 [1] | IC50 [2] | IC50 [3] | IC50 [4] | Activity [5] | Activity [6] | Activity [7] | Activity [8] | Activity [9] | Activity [10]
1 | CC1=CC(O)(C[C@@H](C)C2=CC[C@@]3(C)C4=C(CC[C@]23C)[C@@]2(C)CCC(=O)C(C)(C)[C@@H]2CC4)OC1=O (some centres not stated) [NEOABIESLACTONE E] | 16.7 µM | 20.9 µM | 10.1 µM | 13.4 µM |  |  |  |  |  | 
2 | CO[C@@H]1CC[C@@]2(C)[C@@H](C[C@H](O)[C@@]23CC[C@]2(C)[C@@H]([C@H](C)C[C@@H]4C=C(C)C(=O)O4)CC[C@@]2(C)C3=O)C1(C)C | 20.6 µM | 35.1 µM | > 50 µM | > 50 µM |  |  |  |  |  | 
3 | C[C@@H]1C[C@]2(C[C@@H](C)[C@@]3(CC[C@@]4(C)[C@H]5CC[C@H]6C(C)(C)C(=O)CC[C@]6(C)[C@@H]5CC[C@@]43C)O2)OC1=O | > 50 µM | 18.4 µM | > 50 µM | 28.3 µM |  |  |  |  |  | 
4 | C[C@@H]1C[C@@]2(C[C@@H](C)[C@@]3(CC[C@@]4(C)C5=CC[C@H]6C(C)(C)C(=O)CC[C@]6(C)[C@@H]5CC[C@@]43C)O2)OC1=O | 14.1 µM | 13.5 µM | 15.5 µM | 20.7 µM |  |  |  |  |  | 
5 | C[C@@H]1C[C@]2(C[C@@H](C)[C@@]3(CC[C@@]4(C)C(=O)[C@@]5(CC[C@@]43C)[C@@H](O)C[C@H]3C(C)(C)C(=O)CC[C@@]35C)O2)OC1=O | 15.4 µM | 12.3 µM | 8.2 µM | 10.1 µM |  |  |  |  |  | 
6 | C[C@@H]1C[C@]2(C[C@@H](C)[C@@]3(CC[C@@]4(C)C5=C(C(=O)C[C@@]43C)[C@@]3(C)CCC(=O)C(C)(C)[C@@H]3CC5)O2)OC1=O | 31.2 µM | > 50 µM | 26.8 µM | > 50 µM |  |  |  |  |  | 
7 | C[C@@H]1C[C@@H](C[C@@H](C)[C@@]2(O)CC[C@@]3(C)C4=C(CC[C@@]32C)[C@@]2(C)CCC(=O)C(C)(C)[C@@H]2CC4)OC1=O | > 50 µM | 40.1 µM | 37 µM | 34.6 µM |  |  |  |  |  | 
8 | C[C@@H]1C[C@]2(C[C@@H](C)[C@@]3(CC[C@@]4(C)C5=CC[C@H]6C(C)(C)[C@H](O)CC[C@]6(C)[C@@H]5CC[C@@]43C)O2)OC1=O | > 50 µM | 16.4 µM | 17.6 µM | 19.1 µM |  |  |  |  |  | 
9 | C[C@@H]1C[C@@]2(C[C@@H](C)[C@@]3(CC[C@@]4(C)C5=CC[C@H]6C(C)(C)[C@H](O)CC[C@]6(C)[C@@H]5CC[C@@]43C)O2)OC1=O | > 50 µM | 16.4 µM | 17.6 µM | 19.1 µM |  |  |  |  |  | 
10 | C[C@H](CC(=O)C[C@@H](C)[C@]1(C)CC=C2C3=CC[C@H]4C(C)(C)[C@H](O)CC[C@]4(C)[C@@H]3CC[C@]21C)C(=O)O | > 50 µM | > 50 µM | 42.4 µM | > 50 µM |  |  |  |  |  | 
11 | C/C(=C/CC[C@@H](C)[C@H]1CC[C@@]2(C)C3=CC[C@H]4C(C)(C)[C@@H](O)CC[C@]4(C)[C@@H]3CC[C@]12C)C(=O)O | > 50 µM | > 50 µM | > 50 µM | > 50 µM |  |  |  |  |  | 
12 | C[C@@H]1C[C@@]2(C[C@@H](C)[C@@]3(CC[C@@]4(C)C5=C(C(=O)C[C@@]43C)[C@@]3(C)CCC(=O)C(C)(C)[C@@H]3CC5)O2)OC1=O | 31.2 µM | > 50 µM | 26.8 µM | > 50 µM |  |  |  |  |  | 
13 | C[C@@H]1C[C@]2(C[C@@H](C)[C@@]3(CC[C@@]4(C)[C@H]5CC[C@H]6C(C)(C)[C@H](O)CC[C@@]67C[C@]57CC[C@@]43C)O2)OC1=O | 21.1 µM | 16 µM | > 50 µM | 25.2 µM |  |  |  |  |  | 
14 | C[C@@H]1C[C@@]2(C[C@@H](C)[C@@]3(CC[C@@]4(C)[C@H]5CC[C@H]6C(C)(C)[C@H](O)CC[C@@]67C[C@]57CC[C@@]43C)O2)OC1=O | 21.1 µM | 16 µM | > 50 µM | 25.2 µM |  |  |  |  |  | 
15 | C/C(=C/CC[C@@H](C)[C@H]1CC[C@@]2(C)C3=CC[C@H]4C(C)(C)C(=O)CC[C@]4(C)[C@@H]3CC[C@]12C)C(=O)O | 24 µM | > 50 µM | > 50 µM | > 50 µM |  |  |  |  |  | 
16 | CC(=O)O[C@@H]1CC[C@]23C[C@@]24CC[C@@]2(C)[C@@](C)(CC[C@]25O[C@]2(C[C@@H](C)C(=O)O2)C[C@H]5C)[C@H]4CC[C@H]3C1(C)C | 9.8 µM | 7.5 µM | > 50 µM | 10.7 µM | inactive | Active | Active | Active | Dose-dependent effect | Active
17 | C[C@@H]1C[C@@]2(C[C@@H](C)[C@@]3(CC[C@]4(C)[C@]3(C)CC[C@@]35O[C@@]43[C@@H](OC(=O)Cc3ccccc3)C[C@H]3C(C)(C)C(=O)CC[C@@]35C)O2)OC1=O | > 50 µM | > 50 µM | > 50 µM | > 50 µM |  |  |  |  |  | 
18 | COC(=O)[C@H](C)CC(=O)C[C@@H](C)[C@]1(C)CC[C@@]2(C)C3=CC[C@H]4C(C)(C)[C@H](O)CC[C@]4(C)[C@@H]3CC=C21 | > 50 µM | > 50 µM | > 50 µM | > 50 µM |  |  |  |  |  | 
19 | C[C@@H]1C[C@]2(C[C@@H](C)[C@@]3(CC[C@@]4(C)C5=CC[C@H]6C(C)(C)C(=O)CC[C@]6(C)[C@@H]5CC[C@@]43C)O2)OC1=O | 14.1 µM | 13.5 µM | 15.5 µM | 20.7 µM |  |  |  |  |  | 
20 | COc1cccc2c1C(=O)c1c(O)c3c(c(O)c1C2=O)C[C@@](O)(C(=O)CO)C[C@@H]3O[C@H]1C[C@H](N)[C@H](O)[C@H](C)O1 [DOXORUBICIN] |  | 0.7 µM | 2.9 µM | 0.3 µM |  |  |  |  |  | 
21 | C[C@@H]1C[C@@]2(C[C@@H](C)[C@@]3(CC[C@@]4(C)[C@H]5CC[C@H]6C(C)(C)C(=O)CC[C@]6(C)[C@@H]5CC[C@@]43C)O2)OC1=O | > 50 µM | 18.4 µM | > 50 µM | 28.3 µM |  |  |  |  |  | 
22 | C[C@@H]1C[C@@]2(C[C@@H](C)[C@@]3(CC[C@@]4(C)C(=O)[C@@]5(CC[C@@]43C)[C@@H](O)C[C@H]3C(C)(C)C(=O)CC[C@@]35C)O2)OC1=O | 15.4 µM | 12.3 µM | 8.2 µM | 10.1 µM |  |  |  |  |  | 
23 | C[C@@H]1C[C@]2(C[C@@H](C)[C@@]3(CC[C@]4(C)[C@]3(C)CC[C@@]35O[C@@]43[C@@H](OC(=O)Cc3ccccc3)C[C@H]3C(C)(C)C(=O)CC[C@@]35C)O2)OC1=O | > 50 µM | > 50 µM | > 50 µM | > 50 µM |  |  |  |  |  | 
24 | CC(=O)O[C@@H]1CC[C@]23C[C@@]24CC[C@@]2(C)[C@@](C)(CC[C@]25O[C@@]2(C[C@@H](C)C(=O)O2)C[C@H]5C)[C@H]4CC[C@H]3C1(C)C | 9.8 µM | 7.5 µM | > 50 µM | 10.7 µM | inactive | Active | Active | Active | Dose-dependent effect | Active
